According to ChEMBL document CHEMBL1122944, “The histamine H2 receptor agonist impromidine: synthesis and structure-activity considerations” (J Med Chem, 1985):

Legend:
Histamine H2 receptor [1] = biological target: T1, Histamine H2 receptor (Cavia porcellus, UniProt P47747); assay: Antagonistic activity against H2 receptor in guinea pig.; type: functional; details: read-out: pA2 (converted)
[2] = biological target: Histamine H2 receptor (Cavia porcellus) (UniProt P47747); assay: Agonistic activity against histamine H2 receptor in guinea pig atrium (potency relative to histamine =1); type: functional, tissue-based; details: Cardiac atrium
Outline: (§1)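 Isolated guinea pig atrium, muscle under 400-mg tension, propranolol (0.5 μM) present. Agonist tested up to 781 μM (0.1% histamine) by cumulative dose-response curves. Potency relative to histamine taken from concentrations giving 50% of maximal response; selected compounds by 2 + 2 Latin square parallel-line assay against histamine.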

[3] = biological target: Histamine H2 receptor (Cavia porcellus) (UniProt P47747); assay: Percent maximum response against histamine H2 receptor in guinea pig atrium was evaluated; type: tissue-based; details: Cardiac atrium
Outline: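 Isolated guinea pig atrium under 400-mg tension with propranolol (0.5 μM). Complete cumulative dose-response curves to histamine and test agonist, up to 781 μM, used to find the maximum response obtainable, expressed relative to histamine.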

[4] = biological target: Histamine H2 receptor (Cavia porcellus) (UniProt P47747); assay: Agonistic activity against histamine H2 receptor in guinea pig atrium(potency relative to histamine =1); type: functional, tissue-based; details: Cardiac atrium; outline: as §1
Histamine H2 receptor [5] = biological target: T1, Histamine H2 receptor; assay: Antagonistic activity against H2 receptor in guinea pig was evaluated; type: functional; details: read-out: pA2 (converted)
Outline: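 Guinea pig atrium under 400-mg tension with propranolol (0.5 μM). Histamine concentrations giving half-maximal response measured with and without several antagonist concentrations (B). K_B = B/(x − 1), x being the concentration ratio; pA2 = −log K_B.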

[6] = biological target: Histamine H2 receptor (Cavia porcellus) (UniProt P47747); details: Cardiac atrium

Sequence of Histamine H2 receptor (Cavia porcellus) (P47747 whole entry): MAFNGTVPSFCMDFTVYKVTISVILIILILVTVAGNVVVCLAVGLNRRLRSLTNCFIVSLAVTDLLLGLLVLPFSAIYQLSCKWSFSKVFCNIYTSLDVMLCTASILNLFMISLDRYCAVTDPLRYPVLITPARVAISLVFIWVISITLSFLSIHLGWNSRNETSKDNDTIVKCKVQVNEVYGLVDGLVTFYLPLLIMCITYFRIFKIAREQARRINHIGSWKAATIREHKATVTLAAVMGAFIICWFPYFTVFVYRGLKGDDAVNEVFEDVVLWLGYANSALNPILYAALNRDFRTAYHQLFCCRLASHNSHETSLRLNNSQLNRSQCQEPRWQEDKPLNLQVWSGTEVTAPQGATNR
T1 sequence (P47747 whole entry): as above

Structure (SMILES) | Kb (Histamine H2 receptor [1]) | Potency [2] | Max response [3] | further results
Cc1[nH]cnc1CSCC/N=C(\N)SCCCc1c[nH]cn1 | 3.31 µM |  |  | 
C/N=C(\N)NCCCc1c[nH]cn1 | 12.6 µM | 0.2 | 62% | 
CC1=NN(c2ccc([N+](=O)[O-])cc2)C(=O)C1[N+](=O)[O-].CN/C(=N\CCCc1c[nH]cn1)NCCSCc1[nH]cnc1C |  |  | 91% | Potency [4]: 0.062
C/N=C(\N)NCCCc1nccs1 | 63.1 µM |  |  | 
CSC(=N)NCCSCc1[nH]cnc1C | 6.92 µM |  |  | 
Cc1nc[nH]c1CSCCNC(=S)NCCCc1cnc[nH]1 | 1.2 µM |  |  | 
C/N=C(\N)NCCCCc1c[nH]cn1 | 100 µM | 0.074 | 46% | 
CC1=NN(c2ccc([N+](=O)[O-])cc2)C(=O)C1[N+](=O)[O-].Cc1[nH]cnc1CSCC/N=C(\N)NCCCc1cn(C)cn1 | 1.58 µM | 0.007 | 11% | 
Cc1[nH]cnc1CSCCNC(=N)NCCSCc1nc[nH]c1C | 0.214 µM |  |  | 
C/[S+]=C(/NCCCc1c[nH]cn1)NCCSCc1[nH]cnc1C |  |  |  | Kb (Histamine H2 receptor [5]): 17.8 µM; Potency [6]: 0.01
Cc1[nH]cnc1CSCC/N=C(\N)NCCCCc1c[nH]cn1 | 1.15 µM | 0.83 | 20% | 
CC1=NN(c2ccc([N+](=O)[O-])cc2)C(=O)C1[N+](=O)[O-].N=C(NCCCc1c[nH]cn1)NCCCc1c[nH]cn1 |  | 4.83 | 100% | 
N=C(NCCCc1c[nH]cn1)NCCSCc1c[nH]cn1 |  | 5.38 | 95% | 
N=C(NCCCc1c[nH]cn1)NCCCc1nccs1 |  | 26.6 | 87% | 
CSC(=N)NCCCc1c[nH]cn1 | 25.1 µM | 0.1 | 23% | 
C/N=C(\N)NCCSCc1[nH]cnc1C | 16.2 µM |  |  | 
C/N=C(\N)NCCc1c[nH]cn1 | > 501 µM |  | 62% | Potency [4]: 0.01
N=C(NCCCc1c[nH]cn1)NCCSCc1nccs1 |  | 24.4 | 91% | 
C/N=C(\N)NCCSCc1c[nH]cn1 | 41.7 µM |  |  | 
CC1=NN(c2ccc([N+](=O)[O-])cc2)C(=O)C1[N+](=O)[O-].Cc1[nH]cnc1CSCC/N=C(\N)NCCc1c[nH]cn1 |  | 1.93 | 100% | 
Cc1[nH]cnc1CSCCNC(=N)NCCCc1c[nH]cn1 |  | 48.1 | 98.7% | 
Cc1[nH]cnc1CSCC/N=C(\NC#N)NCCCc1c[nH]cn1 | 0.575 µM |  |  | 
Cc1nc[nH]c1CSCCNC(=O)NCCCc1cnc[nH]1 | 6.31 µM |  |  | 
N=C(NCCCCc1c[nH]cn1)NCCCc1c[nH]cn1 |  | 12.3 | 85.5% | 
